# Bioassay records (PubChem)
# PP5 primary: inhibitors of human protein phosphatase 5 (PP5) | AID 1987 | inhibition, % at 6.7 µM | 320,000 compounds, 0.18% hits | P53041 | purified PP5c, OMFP substrate fluorescence;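 active = inhibition above the campaign's mean inhibition across all tested compounds plus 3 SD, cut at about 9.5% in these data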;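 also: 0% = DMSO only and 100% = 100 µM cantharidin control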
# Target sequence (P53041 whole entry, looked up): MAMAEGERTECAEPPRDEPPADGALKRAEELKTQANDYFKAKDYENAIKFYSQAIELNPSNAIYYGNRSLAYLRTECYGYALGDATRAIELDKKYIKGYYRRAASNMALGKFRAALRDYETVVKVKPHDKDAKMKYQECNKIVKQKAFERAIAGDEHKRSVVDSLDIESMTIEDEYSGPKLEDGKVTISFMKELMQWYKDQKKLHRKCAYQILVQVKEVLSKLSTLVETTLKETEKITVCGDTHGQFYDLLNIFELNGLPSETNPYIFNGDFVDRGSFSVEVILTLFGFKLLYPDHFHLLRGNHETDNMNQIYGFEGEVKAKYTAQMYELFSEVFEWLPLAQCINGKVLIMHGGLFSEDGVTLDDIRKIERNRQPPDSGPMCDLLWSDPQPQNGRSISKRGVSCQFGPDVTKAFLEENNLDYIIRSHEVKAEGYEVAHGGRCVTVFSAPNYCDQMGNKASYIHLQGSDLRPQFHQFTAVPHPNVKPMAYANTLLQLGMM
# GSTO1 counter: blocks human GSTO1 in RBBP9 counter-screen; inhibition, % at 5.96 µM; 300,000 compounds, 1.1% hits; recombinant GSTO1, activity-based probe fluorescence polarization; P78417;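 active = inhibition above the campaign mean inhibition plus 3 SD, cut at about 35% in these data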;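 also: 0% = GSTO1-1 with DMSO and 100% = wells lacking GSTO1-1 enzyme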
# TDP2 inh: TDP2 (human) inhibition, absorbance primary screen | O95551 | 370,000 compounds, 0.34% hits | AID 720702 | inhibition, % at 12.8 µM | recombinant TDP2, T5PNP hydrolysis, p-nitrophenol absorbance 415 nm;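 active = inhibition above the mean of all tested compounds plus 3 SD, set per campaign, cut at about 25% in these data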;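 also: 0% = DMSO with enzyme and 100% = buffer with substrate but no TDP2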
#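 Test system: human TDP2 enzyme; Input: 120 nM TDP2 per well; Buffer or medium: Mg2+-containing Tris-HCl buffer, pH 7.5; Reagent: 5 mM T5PNP; Dosing: 12.8 µM single point, 1% DMSO; Incubation: reaction 2 h, 37 °C; Detection: p-Nitrophenol epi absorbance; Read-out: % inhibition relative to enzyme-containing and enzyme-free wells; Replicates: single well per compound.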
# PP1 inh: counter-screen for PP5 inhibitors: inhibitors of human PP1-alpha | P62136 | purified PP1alpha, OMFP fluorescence | inhibition, % at 6.7 µM | 320,000 compounds, 0.9% hits | AID 2235;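 active = inhibition above the mean inhibition of all tested compounds plus 3 SD, computed separately for each screening campaign, cut at about 15% in these data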
# Apaf-1 inh: inhibitors of human Apaf-1 apoptosome | O14727 | reconstituted apoptosome caspase-3 activity, DEVD-Rh110 fluorescence | inhibition, % at 20 µM | 330,000 compounds, 0.71% hits; active = inhibition of at least 40% at 20 µM;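 also: plate controls were DMSO wells for no effect and DEVD-CHO caspase inhibitor wells for full effect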
#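 Material: cell-free apoptosome with Apaf-1, procaspase-3 and caspase-9; Buffer or medium: Hepes pH 7.5 with detergent and BSA; Reagent: cytochrome c trigger plus (Z-DEVD)2-Rh110 caspase-3 substrate; Times: compound with Apaf-1, dATP, procaspase-3 30 min, then 50 min reaction, room temperature; Technique: Rh110 fluorescence intensity.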
# The depositor's hits bear a star; / = not tested or not shown; ! = not active in a repeat. This is a sample that favours compounds with a hit; in the whole collection about 2.1% have one here.
SMILES,PP5 primary,GSTO1 counter,TDP2 inh,PP1 inh,Apaf-1 inh
C#CCOCCOCCOCCNc1nc(N2CCN(C(=O)CCCCCCCCCCNC(=O)[C@H](CCCCN)n3cc(C[C@@H](C)CC)nn3)CC2)nc(N2CCN(C(=O)CCCCCCCCCCNC(=O)[C@H](CCCN=C(N)N)n3cc(C[C@@H](C)CC)nn3)CC2)n1,8.2,1.4,/,67.5*,54.9*
c1ccc(-n2c(SCc3cccc4ccccc34)nnc2-c2ccncc2)cc1,/,/,-3.5,/,/
O=C(Nc1ccc(Cl)c(Cl)c1)C1CCN(c2ncccn2)CC1,/,/,5.3,/,/
C=CCNC(=O)NC[C@@]1(C(=O)OC)CC(=O)N(C)[C@@H]1c1ccccc1,/,/,-2.2,/,/
C[C@@H]1NC(=O)[C@H]2C[C@@]3(c4ccccc4)c4ccccc4N[C@H]3N2C1=O,/,/,0.9,/,/
CCCCCCNC(=O)C1CSCCS(=O)(=O)N1Cc1ccc(C)cc1 (centres undefined),/,/,-8.8,/,/
CCOC(=O)c1cnc(-n2nc(C)cc2C)nc1NNc1cc(-c2ccccc2)nc(C)n1,1.9,-8.2,/,-6.7,16.1
O=C(CCc1ccccc1)Nc1nnc(-c2ccc3c(c2)CCCC3)o1,-0.8,7.0,7.5,19.7*,9.8
CC(=O)C1=C(c2ccccc2)NC(=O)NC1c1ccc(O)c(O)c1 (centres undefined),-1.9,36.9*,-2.4,-5.7,8.3
COc1ccc2ccccc2c1C1CC(=O)N2CN(C)CSC2=C1C#N (centres undefined),3.9,-4.0,16.4,3.9,71.2*
COC(=O)[C@]12C[C@H](CC(=O)N3CCCC3)C(=O)N(CCc3ccc(OC)c(OC)c3)C1=C[C@H](C(C)(C)C)O[C@@H]2C,/,/,1.7,/,/
O=C1Cc2ccccc2C(=O)N1,/,/,73.4*,/,/
O=C1CC(=C2c3ccccc3-c3ccccc32)C(=O)N1CCN1CCN(c2ccccc2)CC1,3.7,5.2,7.1,17.2*,4.8
CC1CCC/C(=C\Nc2ccc(O)cc2)C1=O (centres undefined),4.3,36.7*,7.7,9.5,33.6
CCOC(=O)c1c(C)n(-c2ccc(C)cc2)c2ccc(OCC(O)CNCC3CCCO3)cc12 (centres undefined),3.7,4.9,/,16.0*,21.1
O=C(NC(=S)NC1CCS(=O)(=O)C1)c1ccccc1 (centres undefined),0.0,5.9,9.7,-2.6,0.6
O=C(N=Nc1c(O)[nH]c2ccccc12)c1cc(NS(=O)(=O)c2cccs2)cc(NS(=O)(=O)c2cccs2)c1,-0.4,-0.2,2.7,16.4*,2.2
CC1(c2nnc(Cc3ccccc3)o2)CC(c2ccc(Br)cc2)=NO1 (centres undefined),0.5,-3.4,-0.8,15.6*,6.1
Nc1c(C(=O)N2CCOCC2)cnn1Cc1ccccc1,/,/,-0.1,/,/
O=C(NCCNc1ccc2ccccc2c1)c1cccn2c(=O)c3sccc3nc12,1.7,9.4,/,-1.9,50.8*
COc1ccc(CNC(=O)c2ccc3ccccc3n2)cc1,3.8,0.1,4.1,17.1*,1.8
Cc1cccc(-c2nnc(SCC(=O)Nc3ccc(-c4nc5ccc(C)cc5s4)cc3)n2Cc2ccco2)c1,/,/,5.0,/,/
C=CCn1c(SCC(=O)Nc2nccs2)nnc1-c1cc2cccc(OC)c2o1,5.1,-0.1,-8.1,16.7*,9.6
CNc1ccc(Br)cc(C(=O)/C=C/c2ccc(OC)cc2OC)c1=O,4.0,36.1*,6.7,9.3,21.9
O=C(NCc1ccccc1)[C@@H]1CCCN1C(=O)[C@H]1CCCN1C(=O)c1ccc(F)cc1,/,/,5.8,/,/
SMILES,PP5 primary,GSTO1 counter,TDP2 inh,PP1 inh,Apaf-1 inh
CC(=O)N(C)c1ccc(N=Cc2cc3c(cc2[N+](=O)[O-])OCO3)cc1,0.3,11.6,37.4*,1.1,64.9*
Cc1cc(O)c(-c2n[nH]c3c2C(c2cccc(O)c2)N(Cc2cccnc2)C3=O)cc1Cl (centres undefined),8.0,-10.3,0.5,17.1*,16.0
CCN1C(N(C)CCc2c[nH]c3ccccc23)=N[C@@H](c2cccc(C(F)(F)F)c2)C(C(=O)OC)=C1C,/,/,/,/,54.9*
O=[N+]([O-])c1ccc(N/N=C/c2cccc(O)c2O)c(S(=O)(=O)N2CCOCC2)c1,0.1,46.2*,-38.9,1.8,8.1
CN(C)S(=O)(=O)c1cccc(NC(=S)Nc2ccc3cn[nH]c3c2)c1,0.2,4.4,-1.5,-0.1,7.7
CC(=O)c1cccc(N(C(=O)Cn2nnc3ccccc32)C(C(=O)NC2CCCCC2)c2cn(C)nc2C)c1 (centres undefined),2.3,2.1,7.8,0.3,0.6
Cn1cc(CCOCc2ccc(Br)cc2)c2ccccc21,/,/,-2.5,/,/
Cc1ccccc1N1CCN(CCN2C(=O)CC(=C3c4ccccc4-c4ccccc43)C2=O)CC1,4.2,-3.8,-2.2,12.8,22.1
COC(=O)c1cc(S(=O)(=O)NCC2CCN(C(=O)C(=O)c3cc4ccccc4o3)CC2)cs1,/,/,4.7,/,/
O=C(N/N=C/c1cc(Br)ccc1O)c1ccncc1,3.2,3.7,-5.3,-1.5,-7.8
Cc1cccc(Cc2c(C)nc3c(C(=O)N4CCN(Cc5ccc6c(c5)OCO6)CC4)cnn3c2C)c1,6.1,35.2*,-10.0,0.2,15.8
O=S(=O)(c1ccccc1S(=O)(=O)N1CCCCC1)N1CCCCC1,-2.1,-1.2,/,0.0,-2.3
COC(=O)C1=C(C)N(C)C(=NCc2ccc(C(F)(F)F)cc2)NC1c1ccc(Cl)cc1 (centres undefined),/,/,-10.8,/,/
ClCC1=Nc2cccc3cccc(c23)N1,-0.2,55.1*,/,-1.3,-24.5
Cc1ccc(S(=O)(=O)N2CCOCC2)cc1NC(=O)COC(=O)CNC(=O)c1ccc(C(C)(C)C)cc1,3.0,35.4*,6.7,-6.1,17.4
CCc1ccc(/C=C2\SC(=S)N(CCCC(=O)NCCCN3CCOCC3)C2=O)cc1,/,/,4.1,/,/
C/C=C/C=C/C(=O)N1C[C@H](C)N(C)C[C@H]1C,/,/,-7.8,/,/
Cc1cc(=O)cc(C)n1-c1ccc(O)cc1,1.1,9.0,-6.0,-2.4,-4.8
CCOC(=O)C1=C(CSc2nc3c(cc2C#N)CN(C)CC3)OC(N)=C(C#N)C1c1ccc(F)cc1 (centres undefined),4.7,-5.8,-3.2,15.8*,11.8
CC1(C)Cc2c(sc3nc(SCC(=O)O)[nH]c(=O)c23)CO1,-0.7,36.5*,2.7,-4.2,-5.1
CCCC(=O)N1CCC(C(=O)NC2CCCc3ccccc32)CC1 (centres undefined),/,/,-0.9,/,/
CCOC(=O)N1CCN(C(=O)C[C@H]2C[C@@]3(C(=O)OC)C(=C[C@H](C4CCCC4)O[C@@H]3C)N(CCc3ccc(OC)c(OC)c3)C2=O)CC1,/,/,9.1,/,/
C=CCn1c(SCC(=O)N(CC)CC)nc(O)cc1=O,-3.8,7.9,-2.0,0.1,-10.0
CNc1ccc(Br)cc(C(=O)/C=C/c2ccc(Cl)cc2Cl)c1=O,-1.4,35.0*,8.9,10.7,33.4
